Laboratory results reported in ChEMBL document CHEMBL5058577, “EUbOPEN Chemogenomics Library 2 (Multiplex)” (2022).

System: Fibroblast
Test: Multiplex assay against human fibroblast
Type: toxicity, cell-based
In short: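 Cells stained live at seeding with Hoechst33342, BioTracker Green Microtubule Cytoskeleton Dye, MitoTracker Red and Annexin V Alexa Fluor 680 were imaged on a CQ1 microscope at 37°C and 5% CO2 after compound addition. Their classification by CellPathfinder machine-learning gating ran from Hoechst high-intensity objects versus normal cells, to healthy, pyknosed or fragmented nuclei among normal cells, to mitotic or apoptotic among pyknosed cells. Tubulin, mitochondrial-mass and membrane-permeability phenotypes are per cents of healthy-nucleus cells.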

[1] = 12 h, 1 µM, compound concentration 1 uM, replicate 1
[2] = 12 h, 1 µM, compound concentration 1 uM, replicate 2
[3] = 12 h, 10 µM, compound concentration 10 uM, replicate 1
[4] = 12 h, 10 µM, compound concentration 10 uM, replicate 2
[5] = 24 h, 1 µM, compound concentration 1 uM, replicate 1
[6] = 24 h, 1 µM, compound concentration 1 uM, replicate 2
[7] = 24 h, 10 µM, compound concentration 10 uM, replicate 1
[8] = 24 h, 10 µM, compound concentration 10 uM, replicate 2
[9] = 48 h, 1 µM, compound concentration 1 uM, replicate 1
[10] = 48 h, 1 µM, compound concentration 1 uM, replicate 2
[11] = 48 h, 10 µM, compound concentration 10 uM, replicate 1
[12] = 48 h, 10 µM, compound concentration 10 uM, replicate 2

COc1ccc2c(c1)C(C(=O)N(Cc1ccc(N(C)C)cc1)c1ccc(C(C)C)cc1)CCC2.Cl (configuration not stated)
Population Apoptotic (%) [1]: 57%
Population Fragmented Nuclei (%) [1]: 15%
Population Healthy Nuclei (%) [1]: 72%
Population Hoechst High Intensity Objects (%) [1]: 1%
Population Membrane Permeable-Phenotype (%) [1]: 1%
Population Mitochondria Different-Phenotype (%) [1]: 7%
Population Mitotic Cells (%) [1]: 42%
Population Normal (%) [1]: 98%
Population Pyknosed Nuclei (%) [1]: 11%
Population Tubulin-Different-Phenotype (%) [1]: 22%
Total Cell Count [1]: 163
Population Apoptotic (%) [2]: 45%
Population Fragmented Nuclei (%) [2]: 20%
Population Healthy Nuclei (%) [2]: 55%
Population Hoechst High Intensity Objects (%) [2]: 5%
Population Membrane Permeable-Phenotype (%) [2]: 5%
Population Mitochondria Different-Phenotype (%) [2]: 15%
Population Mitotic Cells (%) [2]: 54%
Population Normal (%) [2]: 94%
Population Pyknosed Nuclei (%) [2]: 23%
Population Tubulin-Different-Phenotype (%) [2]: 57%
Total Cell Count [2]: 138
Population Apoptotic (%) [3]: 58%
Population Fragmented Nuclei (%) [3]: 17%
Population Healthy Nuclei (%) [3]: 69%
Population Hoechst High Intensity Objects (%) [3]: 1%
Population Membrane Permeable-Phenotype (%) [3]: 0%
Population Mitochondria Different-Phenotype (%) [3]: 12%
Population Mitotic Cells (%) [3]: 41%
Population Normal (%) [3]: 98%
Population Pyknosed Nuclei (%) [3]: 13%
Population Tubulin-Different-Phenotype (%) [3]: 67%
Total Cell Count [3]: 181
Population Apoptotic (%) [4]: 53%
Population Fragmented Nuclei (%) [4]: 38%
Population Healthy Nuclei (%) [4]: 51%
Population Hoechst High Intensity Objects (%) [4]: 2%
Population Membrane Permeable-Phenotype (%) [4]: 6%
Population Mitochondria Different-Phenotype (%) [4]: 14%
Population Mitotic Cells (%) [4]: 46%
Population Normal (%) [4]: 97%
Population Pyknosed Nuclei (%) [4]: 10%
Population Tubulin-Different-Phenotype (%) [4]: 77%
Total Cell Count [4]: 148
Population Apoptotic (%) [5]: 55%
Population Fragmented Nuclei (%) [5]: 11%
Population Healthy Nuclei (%) [5]: 77%
Population Hoechst High Intensity Objects (%) [5]: 1%
Population Membrane Permeable-Phenotype (%) [5]: 0%
Population Mitochondria Different-Phenotype (%) [5]: 5%
Population Mitotic Cells (%) [5]: 44%
Population Normal (%) [5]: 98%
Population Pyknosed Nuclei (%) [5]: 11%
Population Tubulin-Different-Phenotype (%) [5]: 25%
Total Cell Count [5]: 156
Population Fragmented Nuclei (%) [6]: 19%
Population Healthy Nuclei (%) [6]: 59%
Population Hoechst High Intensity Objects (%) [6]: 3%
Population Membrane Permeable-Phenotype (%) [6]: 2%
Population Mitochondria Different-Phenotype (%) [6]: 11%
Population Normal (%) [6]: 96%
Population Pyknosed Nuclei (%) [6]: 20%
Population Tubulin-Different-Phenotype (%) [6]: 41%
Total Cell Count [6]: 136
Population Apoptotic (%) [7]: 50%
Population Fragmented Nuclei (%) [7]: 17%
Population Healthy Nuclei (%) [7]: 72%
Population Hoechst High Intensity Objects (%) [7]: 3%
Population Membrane Permeable-Phenotype (%) [7]: 0%
Population Mitochondria Different-Phenotype (%) [7]: 15%
Population Mitotic Cells (%) [7]: 50%
Population Normal (%) [7]: 96%
Population Pyknosed Nuclei (%) [7]: 10%
Population Tubulin-Different-Phenotype (%) [7]: 63%
Total Cell Count [7]: 180
Population Apoptotic (%) [8]: 42%
Population Fragmented Nuclei (%) [8]: 39%
Population Healthy Nuclei (%) [8]: 55%
Population Hoechst High Intensity Objects (%) [8]: 2%
Population Membrane Permeable-Phenotype (%) [8]: 2%
Population Mitochondria Different-Phenotype (%) [8]: 12%
Population Mitotic Cells (%) [8]: 57%
Population Normal (%) [8]: 97%
Population Pyknosed Nuclei (%) [8]: 4%
Population Tubulin-Different-Phenotype (%) [8]: 85%
Total Cell Count [8]: 148
Population Apoptotic (%) [9]: 66%
Population Fragmented Nuclei (%) [9]: 17%
Population Healthy Nuclei (%) [9]: 75%
Population Hoechst High Intensity Objects (%) [9]: 1%
Population Membrane Permeable-Phenotype (%) [9]: 1%
Population Mitochondria Different-Phenotype (%) [9]: 3%
Population Mitotic Cells (%) [9]: 33%
Population Normal (%) [9]: 98%
Population Pyknosed Nuclei (%) [9]: 6%
Population Tubulin-Different-Phenotype (%) [9]: 27%
Total Cell Count [9]: 180
Population Apoptotic (%) [10]: 52%
Population Fragmented Nuclei (%) [10]: 26%
Population Healthy Nuclei (%) [10]: 61%
Population Membrane Permeable-Phenotype (%) [10]: 5%
Population Mitochondria Different-Phenotype (%) [10]: 13%
Population Mitotic Cells (%) [10]: 47%
Population Pyknosed Nuclei (%) [10]: 12%
Population Tubulin-Different-Phenotype (%) [10]: 46%
Total Cell Count [10]: 152
Population Apoptotic (%) [11]: 71%
Population Fragmented Nuclei (%) [11]: 21%
Population Healthy Nuclei (%) [11]: 71%
Population Hoechst High Intensity Objects (%) [11]: 4%
Population Membrane Permeable-Phenotype (%) [11]: 0%
Population Mitochondria Different-Phenotype (%) [11]: 8%
Population Mitotic Cells (%) [11]: 28%
Population Normal (%) [11]: 95%
Population Pyknosed Nuclei (%) [11]: 7%
Population Tubulin-Different-Phenotype (%) [11]: 71%
Total Cell Count [11]: 203
Population Apoptotic (%) [12]: 75%
Population Fragmented Nuclei (%) [12]: 45%
Population Healthy Nuclei (%) [12]: 52%
Population Hoechst High Intensity Objects (%) [12]: 0%
Population Membrane Permeable-Phenotype (%) [12]: 3%
Population Mitotic Cells (%) [12]: 25%
Population Normal (%) [12]: 99%
Population Pyknosed Nuclei (%) [12]: 2%
Population Tubulin-Different-Phenotype (%) [12]: 81%
Total Cell Count [12]: 174
